RBBP9 inh: human RBBP9 inhibitors, primary screen, biochemical, fluorescence polarization, FP-Rh probe, HTS | AID 1515, 2009 | 220,000 tested, 0.2% active | inhibition, % at 7.94 µM | Serine hydrolase RBBP9 (Homo sapiens), O75884 | recombinant RBBP9;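 active means inhibition above the campaign mean of all tested compounds plus 3 SD, cut at about 14% in these data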;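 further: plate controls were DMSO wells with RBBP9 for no effect and wells lacking RBBP9 protein for full effect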
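Material: RBBP9 protein. Amount: RBBP9 at 2.5 µM in dispensed solution, before mixing. Schedule: 30 min then 45 min, 25 °C. Medium: Tris buffer pH 8.0, NaCl, Pluronic. Measured by: fluorescence polarization. Measure: percent inhibition from mP, scaled between DMSO and no-protein wells. Replication: one well per compound.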
Insulin prom up: insulin promoter activators in MIN6 cells, imaging, high-content screening, mouse beta cells | MIN6 insulin promoter-GFP reporter; stronger effect = higher value | z-score at 5 µM | 190,000 tested, 0.3% active;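 active means z-score above 3 at 5 µM with at least 500 cells counted in the well; inconclusive means wells under 500 cells, flagged as cytotoxic or low count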
Autophagy HCS: autophagy modulators in MEF cells, primary screen, imaging, high-content, MEF GFP-LC3; calls only at 10 µM (by protocol); 190,000 tested, 0.98% active; AID 463193, 2010; MEF GFP-LC3 puncta imaging; test concentration mostly 10 µM;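 active means percentage of spot-positive cells more than 3 SD above its plate mean, without a fluorescence outlier flag or 80% toxicity; inconclusive means no clear call, values can overlap the other calls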;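 further: spot-positive cell cutoff set from DMSO-treated cells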
PKD1 kinase inh: inhibitors of human PKD1 kinase, biochemical, fluorescence polarization; PKD1 kinase fluorescence polarization assay; Serine/threonine-protein kinase D1 (Homo sapiens), Q15139; AID 797, 2007; 200,000 tested, 0.056% active; inhibition, % (test concentration not listed); in the data active means inhibition above about 50%
INS promoter inh: inhibitors of insulin promoter-driven GFP, primary screen, imaging, TRM-6 cells, eGFP reporter, cell count; AID 1273, 2008; 130,000 tested, 0.9% active; reporter expression induced with tamoxifen; inhibition, % at 2 µM;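 active means inhibition above the mean plus 3 SD, with well images judged a real hit on visual review, cut at about 60% in these data, passing the limit was not always enough; inconclusive means inhibition over the cutoff but images rejected on review; inactive means inhibition not above the cutoff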
Arbovirus anti: antivirals against arbovirus infection, primary screen, cell-based, full library, 10K replicate subset. arbovirus infection cell-based antiviral screen. inhibition, % at 10 µM. 200,000 tested, 0.37% active. AID 1251, 2008; in the data active means inhibition above about 30%
* marks the source's active call; other numbers are inactive results. Hits are enriched below; roughly 2.1% of the tested compounds scored in any of these assays.

For O=C(c1ccc(C(F)(F)F)cc1)C1CCCN(C(=O)c2cnccn2)C1 (stereo not given) the results were RBBP9 inh 4, Insulin prom up 1.7, Autophagy HCS inactive, PKD1 kinase inh 10 and Arbovirus anti 7.
Cc1noc(C)c1COc1cccc(C(=O)NCCc2c[nH]c3ccccc23)c1 was read as RBBP9 inh -7, Insulin prom up 0.31, Autophagy HCS inactive, PKD1 kinase inh 2, INS promoter inh -122 and Arbovirus anti -15.
`Cc1cc(N2CCN(C)CC2)nc2ccc(NC(=S)N3CCCCC3)cc12` gave RBBP9 inh 3, Insulin prom up 1.5, Autophagy HCS inactive, PKD1 kinase inh 0 and Arbovirus anti -3.
For COc1ccc2oc(=Nc3cc(F)ccc3F)c(C(N)=O)cc2c1 the results were RBBP9 inh 2, Insulin prom up 0.18, Autophagy HCS active, PKD1 kinase inh -4, INS promoter inh 21 and Arbovirus anti -14.
For COc1ccc(N2CCN(C(=O)Cn3cnc4c(cnn4-c4ccc(C)cc4)c3=O)CC2)cc1 the results were RBBP9 inh -11, Insulin prom up -0.58, Autophagy HCS active, PKD1 kinase inh -10, INS promoter inh -42 and Arbovirus anti -1.
`CCOC(=O)Cn1c(C(=O)OCC)cc2sccc21` gave RBBP9 inh -2, Insulin prom up 0.79, Autophagy HCS inactive, PKD1 kinase inh -2 and Arbovirus anti 5.
For O=C(Nc1ccccc1NC(=O)C1CCCO1)c1ccco1 (stereo not given) the results were RBBP9 inh -5, Insulin prom up -0.28, Autophagy HCS inactive, PKD1 kinase inh 1, INS promoter inh -36 and Arbovirus anti 3.
Screening Cc1nc(SCc2c(F)cccc2Cl)n[nH]1 returned RBBP9 inh -10, Insulin prom up 0.29, Autophagy HCS inactive, PKD1 kinase inh 4, INS promoter inh 41 and Arbovirus anti 6.
Screening CC(NC(=O)C12CC3CC(CC(C3)C1)C2)C(=O)N/N=C/C1=C(N2CCOCC2)C(=C\c2cccc([N+](=O)[O-])c2)/CC1 (stereo not given) returned RBBP9 inh 2, Insulin prom up -0.12, Autophagy HCS inactive, PKD1 kinase inh -10, INS promoter inh 50 and Arbovirus anti -16.
`O=C(O)C1CC=CCC1C(=O)Nc1cccc([N+](=O)[O-])c1` (stereo not given) gave RBBP9 inh 1, Insulin prom up 0.99, Autophagy HCS inactive, PKD1 kinase inh -6 and Arbovirus anti 0.
CN(C)c1ccc(C(=O)c2ccc(N(C)C)c3ccccc23)cc1 was read as RBBP9 inh -5, Insulin prom up -5.2, Autophagy HCS active, PKD1 kinase inh -13, INS promoter inh 7 and Arbovirus anti -12.
Screening O=C(CSc1ccc(Cl)cc1)Nc1ncccn1 returned RBBP9 inh -4, Insulin prom up -0.16, Autophagy HCS inactive, PKD1 kinase inh -5, INS promoter inh -30 and Arbovirus anti -3.
Screening C=CCn1c(-c2cc3c(s2)CCC(CC)C3)n[nH]c1=S (stereo not given) returned RBBP9 inh -6, Insulin prom up -0.59, Autophagy HCS inactive, PKD1 kinase inh -2, INS promoter inh -24 and Arbovirus anti 4.
For O=C(c1ccco1)N1CCN(C(=O)N2c3ccccc3Sc3ccccc32)CC1 the results were RBBP9 inh 0, Insulin prom up -3.2, Autophagy HCS active, PKD1 kinase inh -6, INS promoter inh -381 and Arbovirus anti -23.
Screening Nc1nc(CN2CCCCCC2)nc(Nc2ccccc2)n1 returned RBBP9 inh 2, Insulin prom up -0.62, Autophagy HCS inactive, PKD1 kinase inh 16, INS promoter inh 89* and Arbovirus anti 9.
`COC(=O)Nc1nnc(COc2cccc(C)c2)s1` gave RBBP9 inh -7, Insulin prom up -0.2, Autophagy HCS inactive, PKD1 kinase inh 3, INS promoter inh 31 and Arbovirus anti -9.
For COc1ccc(CN(C(=O)c2oc3ccccc3c2C)C2CCS(=O)(=O)C2)cc1OC (stereo not given) the results were RBBP9 inh -9, Insulin prom up -1.3, Autophagy HCS inactive, PKD1 kinase inh -2, INS promoter inh -64 and Arbovirus anti 87*.
For CC(C)c1ccc(NC(=S)NCc2cccs2)cc1 the results were RBBP9 inh 9, Insulin prom up 0.1, Autophagy HCS inactive, PKD1 kinase inh -4, INS promoter inh -13 and Arbovirus anti 1.
COC(=O)C1=C(C)NC(=O)/C1=C\c1cc(C)n(-c2ccccc2F)c1C was read as RBBP9 inh -13, Insulin prom up -0.01, Autophagy HCS inactive, PKD1 kinase inh -5, INS promoter inh 29 and Arbovirus anti -3.
Cc1ccccc1C1C2=C(Nc3[nH]n(-c4ccccc4)c(=O)c31)c1ccccc1C2=O (stereo not given) was read as RBBP9 inh 0, Insulin prom up -0.08, Autophagy HCS inactive, PKD1 kinase inh 10, INS promoter inh 35 and Arbovirus anti 19.
CCCN(CCC)C(=O)Cn1c(=O)c2ccccc2n2c(=S)sc(-c3ccccc3C)c12 was read as RBBP9 inh -6, Insulin prom up 0.03, Autophagy HCS inactive, PKD1 kinase inh -4, INS promoter inh -21 and Arbovirus anti -6.
`Cn1cc([N+](=O)[O-])c(C(=O)NCc2cc3cc(Cl)ccc3[nH]2)n1` gave RBBP9 inh -13, Insulin prom up -0.76, Autophagy HCS inactive, PKD1 kinase inh 2, INS promoter inh -140 and Arbovirus anti 35*.
CCn1cc(/C=C/C(=O)NCc2c(C)nn(C)c2C)cn1 was read as RBBP9 inh -3, Insulin prom up 0.21, Autophagy HCS inactive, PKD1 kinase inh 5, INS promoter inh 9 and Arbovirus anti 2.
Screening CCC(C)NC(=O)COC(=O)c1oc2ccccc2c1CSc1ccc(Cl)cc1 (stereo not given) returned RBBP9 inh -2, Insulin prom up -0.25, Autophagy HCS inactive, PKD1 kinase inh -13, INS promoter inh -37 and Arbovirus anti 17.
For CSc1nc(N)nc(SCC(=O)c2ccccc2)c1C#N the results were RBBP9 inh -1, Insulin prom up -0.83, Autophagy HCS active, PKD1 kinase inh -14 and Arbovirus anti -6.
`Nc1nonc1C(=O)NCCNCc1cc(Br)ccc1OCc1ccc(F)cc1` gave RBBP9 inh -5, Insulin prom up inconclusive, Autophagy HCS active, PKD1 kinase inh -1 and Arbovirus anti 5.
Screening O=C(Nc1ccc(Cc2ccncc2)cc1)c1ccc(Br)o1 returned RBBP9 inh 0, Insulin prom up -0.13, Autophagy HCS active, PKD1 kinase inh -6, INS promoter inh -288 and Arbovirus anti -7.
